The source of these data is paper PMC10505864 (Asian Pacific Journal of Cancer Prevention : APJCP, 2023).

For series [1] the following is noted: after oral administration; ref Salemaldajeh et al., 2015; Emad et al., 2018; cited from earlier work.
The nature of series [2]: Pharmacokinetic study of CBZ in rat plasma. In kind it is in vivo, rat (Sprague Dawley). In a few lines:
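Male and female Sprague Dawley rats (~200 g), seven per group, fasted 24 h. Given 10 mg/kg by oral gavage, alone or after 30 mg/kg extract by gavage (three days before, repeated 30 min pre-dose). Orbital blood collected into EDTA from 0–24 h. Plasma precipitated with acetonitrile containing metronidazole benzoate internal standard, then C18 HPLC-UV at 285 nm. Calibration 75–5,000 ng/mL; samples run in duplicate.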

Series [3] has as its system MCF-7 (human breast cancer cells). Briefly: MTT cell viability assay on MCF-7 cells. Format: cell-based. The settings on record: for IC50 / inhibition at 30 µg/mL / inhibition at 60 µg/mL / inhibition at 130 µg/mL / inhibition at 250 µg/mL / inhibition at 500 µg/mL / inhibition at 1000 µg/mL: Homo sapiens, MCF7, 48 h; for IC50: read-out: IC50 µg/mL on MCF-7; for inhibition at 30 µg/mL / inhibition at 60 µg/mL / inhibition at 130 µg/mL / inhibition at 250 µg/mL / inhibition at 500 µg/mL / inhibition at 1000 µg/mL: read-out: Inhibition (%) of MCF-7 Cells. The method, boiled down: (§1)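 PC3 cells grown in RPMI-1640 and MCF-7 cells in DMEM, each with 10% heat-inactivated FBS, penicillin/streptomycin, L-glutamine and amphotericin B. Seeded at 2 × 10^4 cells/well and grown to ~70% confluence (37°C, 5% CO2). Test compounds given as eight serial dilutions, starting at 1 mg/mL for drugs and 2.5 mg/mL for extract, for 48 h. MTT (5 mg/mL solution) added for 4 h at 25°C; A570 read.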
(In general: Formazan colour is commonly taken as a measure of viable cells.)

Series [4] deals with PC3 (human prostate cancer cells). Briefly: MTT cell viability assay on PC3 cells. Format: cell-based. The settings on record: for IC50 / inhibition at 30 µg/mL / inhibition at 60 µg/mL / inhibition at 130 µg/mL / inhibition at 250 µg/mL / inhibition at 500 µg/mL / inhibition at 1000 µg/mL: Homo sapiens, PC-3, 48 h; for IC50: read-out: IC50 µg/mL on PC3; for inhibition at 30 µg/mL / inhibition at 60 µg/mL / inhibition at 130 µg/mL / inhibition at 250 µg/mL / inhibition at 500 µg/mL / inhibition at 1000 µg/mL: read-out: Inhibition (%) of PC3 Cells; for cytotoxicity activity (in words): PC3. In a few lines: as §1

The conditions of series [5]: ref Salemaldajeh et al., 2015; Emad et al., 2018; cited from earlier work.
The conditions of series [6]: rat plasma, ref Salemaldajeh et al., 2015, cited from earlier work.
Where [7] appears, read: both, Sprague Dawley, rat, plasma, po, 10 mg/kg.
Setting [8] is: rat plasma, CBZ 10 mg/kg oral gavage, alone, listed as CBZ alone.

In brackets after ≈: the same amount, converted by molar mass. Like-named read-outs stand apart in the source and are kept apart here.

As usually defined, the Cmax is the highest concentration seen after dosing. What is called Tmax is the time at which the peak concentration occurs. Usually inhibition stands for the relative decrease from the control value, in per cent. Regarding `NC(=O)N1c2ccccc2C=Cc2ccccc21` [CBZ, carbamazepine], the “binds to plasma proteins” value in series [1] was “approximately 75%”. Also, in series [2] (both, Sprague Dawley, rat, plasma, oral, 10 mg/kg), the concentration at 24 h is 65.2 ng/mL. Moreover, in series [2] (setting [7]), the Cmax amounted to 4630 ng/mL, the Tmax amounted to 3.5 h and the k el is 5e-05 s⁻¹. Also, in series [2] (setting [8]), the “AUC (0–24 h)” value stood at 49225 ng·h/mL and the Half-life turned out to be 3.78 h. Further, in series [3], the IC50 amounted to 250 ± 44 µg/mL (≈ 1060 µM), the inhibition at 30 µg/mL was found to be 11.9%, the inhibition at 60 µg/mL was found to be 19.7% and the inhibition at 130 µg/mL came out at 30.1%. In series [3], the inhibition at 250 µg/mL came to 53.2%, the inhibition at 500 µg/mL is 69.3% and the inhibition at 1000 µg/mL was found to be 83.3%. Moreover, in series [4], the IC50 amounted to 130 ± 27 µg/mL (≈ 550 µM), the inhibition at 30 µg/mL is 29.7%, the inhibition at 60 µg/mL turned out to be 31.4% and the inhibition at 130 µg/mL was determined as 53%. In series [4], the inhibition at 250 µg/mL turned out to be 87.5%, the inhibition at 500 µg/mL is 95.1% and the inhibition at 1000 µg/mL stood at 93.4%. The “cytotoxicity activity (in words)” value in series [4] (MTT, 48 h) was “robust”. Moreover, the “drug excreted unchanged without metabolism” value in series [5] is “about 5%”. For the same compound, the Cmax in series [6] (CBZ alone) is recorded as 4,130 ng/mL. In series [6] (CBZ combined with graviola juice), the Cmax is 2,886 ng/mL.
Regarding `N.N.[Cl][Pt][Cl]` [Cisplatin], the “IC50 µg/mL on MCF-7” value in series [3] (MTT, 48 h, mean ± SD) amounted to 14.6 ± 2.4 µg/mL. Further, in series [4] (MTT, 48 h, mean ± SD), the “IC50 µg/mL on PC3” value came out at 8.6 ± 1.5 µg/mL.
In the case of `COc1cccc2c1C(=O)c1c(O)c3c(c(O)c1C2=O)C[C@@](O)(C(=O)CO)C[C@@H]3O[C@H]1C[C@H](N)[C@H](O)[C@H](C)O1` [Doxorubicin], the IC50 in series [3] was 0.64 ± 0.04 µg/mL (≈ 1.18 µM); in series [4], 0.62 ± 0.06 µg/mL (≈ 1.14 µM).
Turning to `CCCC(CCC)C(=O)O` [VPA, valproic acid], in series [3], the IC50 is greater than 1000 µg/mL, the inhibition at 30 µg/mL is 10.6%, the inhibition at 60 µg/mL is 8.5% and the inhibition at 130 µg/mL was 13.4%. In series [3], the inhibition at 250 µg/mL is 15.7%, the inhibition at 500 µg/mL turned out to be 14.7% and the inhibition at 1000 µg/mL was determined as 24.9%. The “cytotoxicity activity (in words)” value in series [3] (MCF-7, MTT, 48 h) was “weak”. In addition, in series [4], the IC50 was greater than 1000 µg/mL, the inhibition at 30 µg/mL amounted to 19.8%, the inhibition at 60 µg/mL was determined as 10.7% and the inhibition at 130 µg/mL was determined as 2.62%. In series [4], the inhibition at 250 µg/mL was determined as 0.74%, the inhibition at 500 µg/mL came to 0.24% and the inhibition at 1000 µg/mL stood at 26.7%. For the same compound, in series [4] (MTT, 48 h), the “cytotoxicity activity (in words)” value is reported as “weak”.
